For twelve molecules, inhibition results are on record in ChEMBL document CHEMBL3272254, “Inhibition of squalene synthetase by farnesyl pyrophosphate analogues” (J Med Chem, 1977).

Molecules are shown by their SMILES. The source made the active and inactive calls. No cut-off for these calls is given here.

For test [1], the target named is T1, Squalene synthase ERG9 (Saccharomyces cerevisiae (strain ATCC 204508 / S288c) (Baker's yeast)) (UniProt P29704).
T1 sequence (whole entry): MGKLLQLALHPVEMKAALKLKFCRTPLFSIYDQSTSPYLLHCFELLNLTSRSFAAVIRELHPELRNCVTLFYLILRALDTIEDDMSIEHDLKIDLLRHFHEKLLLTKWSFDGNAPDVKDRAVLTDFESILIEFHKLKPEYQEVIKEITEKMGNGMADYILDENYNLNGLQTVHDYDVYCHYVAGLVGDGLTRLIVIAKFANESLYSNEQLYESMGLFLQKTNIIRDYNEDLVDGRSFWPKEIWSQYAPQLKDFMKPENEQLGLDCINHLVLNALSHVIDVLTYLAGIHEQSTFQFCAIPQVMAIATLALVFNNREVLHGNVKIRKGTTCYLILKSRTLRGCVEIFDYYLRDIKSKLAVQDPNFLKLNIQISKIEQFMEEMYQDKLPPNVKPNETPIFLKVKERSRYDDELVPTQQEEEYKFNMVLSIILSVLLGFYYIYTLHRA
Kind of test: Inhibition of Baker's yeast squalene synthetase using [1-3H]farnesyl pyrophosphate as substrate at 4 uM preincubated for up to 5 hrs before substrate addition by liquid scintillation spectrometer analysis.

In test [2] the target is T1, Squalene synthase ERG9 (Saccharomyces cerevisiae (strain ATCC 204508 / S288c) (Baker's yeast)). Kind of test: Mixed type inhibition of Baker's yeast squalene synthetase using [1-3H]farnesyl pyrophosphate as substrate by Lineweaver-Burk graphic analysis. An outline of the steps: (§1)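 Enzyme: yeast […] from sonicated baker's yeast, high-speed supernatant precipitated at 30–55% ammonium sulfate, dialyzed in 100 mM K phosphate pH 7.0 with 20 mM 2-mercaptoethanol. Assay in 1 ml at 37 °C, started with enzyme (1.34 mg/ml protein): [1-3H]FPP 1–10 µM, 10 mM MgCl2, 1.6 mM NADPH, 50 mM K phosphate pH 7.5. Squalene recovered by minicolumn and scintillation counted. Each point done in at least two independent experiments.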

Test [3] has the same target. Kind of test: Inhibition of Baker's yeast squalene synthetase assessed as incorporation of [1-3H]farnesyl pyrophosphate into squalene up to 20 uM after 2 mins by liquid scintillation spectrometer analysis. An outline of the steps: as §1
The target is the same in test [4]. Kind of test: Competitive inhibition of Baker's yeast squalene synthetase using [1-3H]farnesyl pyrophosphate as substrate by Lineweaver-Burk graphic analysis. An outline of the steps: as §1
Test [5] shares this target. Description: Inhibition of Baker's yeast squalene synthetase assessed as incorporation of [1-3H]farnesyl pyrophosphate into squalene at 2 to 6 uM after 2 mins by liquid scintillation spectrometer analysis. An outline of the steps: as §1

For the molecule `CC(C)=CCC/C(C)=C/CC/C=C/COP(=O)(O)OP(=O)(O)O`, the inhibition entry in test [1] and in test [2] was “Active” in each case. The inhibition entry in test [3] is “inactive”.
For `CC(C)CCCC(C)CCCC(C)CCOP(=O)(O)OP(=O)(O)O` (stereo not given), in test [4], the inhibition entry was “Active”. Also, the inhibition result in test [3] was “inactive”.
Turning to `CC(C)=CCC/C(C)=C/CC/C(C)=C(\C)COP(=O)(O)OP(=O)(O)O`, the inhibition result in test [5] was “Active”. In addition, the inhibition result in test [3] was “inactive”.
With `CC(C)=CCC/C(C)=C/CC/C(C)=C/COP(=O)(O)OP(=O)(O)O`, in test [5], the inhibition entry is “Active”.
Consider `CSC(C/C=C(\C)CCC=C(C)C)/C(C)=C/COP(=O)(O)OP(=O)(O)O` (stereo not given), for which the inhibition result in test [4] and in test [1] was “Active” each time. Also, in test [3], the inhibition entry is “inactive”.
For the molecule `C/C(=C\COP(=O)(O)OP(=O)(O)O)CCCC(C)CCCC(C)C` (stereo not given), the inhibition entry in test [4] is “Active”. Further, the inhibition result in test [3] was “inactive”.
The corresponding values for `C/C(=C\COP(=O)(O)OP(=O)(O)O)CCCC(C)CCCC(C)CCCC(C)C` (mixture of isomers) are “Active” and “inactive”.
On to `CC/C(=C\COP(=O)(O)OP(=O)(O)O)CC/C=C(\C)CCC=C(C)C`, for which the inhibition entry in test [4] and in test [5] was “Active” throughout. Also, in test [3], the inhibition result was “inactive”.
Take `CC(C)=CCC/C(C)=C/CCC#CCOP(=O)(O)OP(=O)(O)O`: the inhibition result in test [1] and in test [2] was “Active” each time. Besides, the inhibition result in test [3] is “inactive”.
For the molecule `CC(C)=CCC/C(C)=C/COP(=O)(O)OP(=O)(O)O`, the inhibition result in test [4] and in test [5] was “Active” throughout. For the same molecule, the inhibition result in test [3] was “inactive”.
In the case of `CC(C)=CCC/C(C)=C/CC/C(I)=C\COP(=O)(O)OP(=O)(O)O`, the inhibition entry in test [4] and in test [1] was “Active” throughout. In addition, in test [3], the inhibition result is “inactive”.
Regarding `CC(C)=CCC/C(C)=C/CC/C=C(/I)COP(=O)(O)OP(=O)(O)O`, the inhibition result in test [4] and in test [1] was “Active” throughout. The inhibition entry in test [3] was “inactive”.
